Data from ChEMBL document CHEMBL3994667, “Small Molecule Lysyl Oxidase-like 2 (LOXL2) Inhibitors: The Identification of an Inhibitor Selective for LOXL2 over LOX” (ACS Med Chem Lett, 2017).

Key:
[1] = target: T1, Amine oxidase [flavin-containing] A (Homo sapiens, UniProt P21397); assay: Inhibition of recombinant human MAO-A at 30 uM using tyramine as substrate preincubated for 2 hrs followed by substrate addition measured every 30 secs for 10 minutes by Amplex red dye based fluorescence assay
T1 sequence (P21397 whole entry): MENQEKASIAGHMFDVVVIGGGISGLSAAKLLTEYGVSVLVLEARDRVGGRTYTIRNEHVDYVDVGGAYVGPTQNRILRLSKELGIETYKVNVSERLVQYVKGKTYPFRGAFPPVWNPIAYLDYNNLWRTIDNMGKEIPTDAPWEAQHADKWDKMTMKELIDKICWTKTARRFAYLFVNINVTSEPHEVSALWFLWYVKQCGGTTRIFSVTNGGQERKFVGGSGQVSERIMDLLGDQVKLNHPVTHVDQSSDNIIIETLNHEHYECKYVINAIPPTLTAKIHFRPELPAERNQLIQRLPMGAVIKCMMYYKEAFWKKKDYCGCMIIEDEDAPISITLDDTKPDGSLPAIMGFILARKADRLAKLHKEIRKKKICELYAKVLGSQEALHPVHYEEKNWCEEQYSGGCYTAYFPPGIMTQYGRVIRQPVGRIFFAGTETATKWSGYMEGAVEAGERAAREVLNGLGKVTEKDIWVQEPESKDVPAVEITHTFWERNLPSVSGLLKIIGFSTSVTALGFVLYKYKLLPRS

Cytochrome P450 2C9 = Cytochrome P450 2C9 (Homo sapiens, UniProt P11712); assay: Inhibition of CYP2C9 (unknown origin); type: ADME
[2] = target: T2, Amine oxidase [flavin-containing] B (Homo sapiens, UniProt P27338); assay: Inhibition of recombinant human MAO-B at 30 uM using benzylamine as substrate preincubated for 2 hrs followed by substrate addition measured every 30 secs for 10 minutes by Amplex red dye based fluorescence assay
T2 sequence (P27338 whole entry): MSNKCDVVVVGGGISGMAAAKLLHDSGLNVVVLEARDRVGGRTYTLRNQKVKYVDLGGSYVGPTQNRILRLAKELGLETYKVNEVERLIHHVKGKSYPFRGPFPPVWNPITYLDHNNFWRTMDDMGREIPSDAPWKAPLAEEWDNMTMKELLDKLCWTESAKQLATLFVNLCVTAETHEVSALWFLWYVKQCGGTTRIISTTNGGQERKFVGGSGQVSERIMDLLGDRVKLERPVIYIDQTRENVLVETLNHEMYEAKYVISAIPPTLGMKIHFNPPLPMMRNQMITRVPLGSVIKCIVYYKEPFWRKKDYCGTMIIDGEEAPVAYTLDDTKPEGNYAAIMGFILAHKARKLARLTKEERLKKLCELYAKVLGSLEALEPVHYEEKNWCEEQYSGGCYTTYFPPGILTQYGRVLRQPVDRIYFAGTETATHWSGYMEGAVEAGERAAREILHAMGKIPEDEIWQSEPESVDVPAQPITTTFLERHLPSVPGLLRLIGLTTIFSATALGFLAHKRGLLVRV

Protein-lysine 6-oxidase = target: T3, Protein-lysine 6-oxidase (Homo sapiens, UniProt P28300); assay: Inhibition of full length recombinant human LOX expressed in HEK cells assessed as reduction in H2O2 production using DAP as substrate preincubated for 2 hrs followed by substrate addition measured every 2 minutes for 50 minutes in presence of BSA by Amplex red dye based fluorescence assay
T3 sequence (P28300 whole entry): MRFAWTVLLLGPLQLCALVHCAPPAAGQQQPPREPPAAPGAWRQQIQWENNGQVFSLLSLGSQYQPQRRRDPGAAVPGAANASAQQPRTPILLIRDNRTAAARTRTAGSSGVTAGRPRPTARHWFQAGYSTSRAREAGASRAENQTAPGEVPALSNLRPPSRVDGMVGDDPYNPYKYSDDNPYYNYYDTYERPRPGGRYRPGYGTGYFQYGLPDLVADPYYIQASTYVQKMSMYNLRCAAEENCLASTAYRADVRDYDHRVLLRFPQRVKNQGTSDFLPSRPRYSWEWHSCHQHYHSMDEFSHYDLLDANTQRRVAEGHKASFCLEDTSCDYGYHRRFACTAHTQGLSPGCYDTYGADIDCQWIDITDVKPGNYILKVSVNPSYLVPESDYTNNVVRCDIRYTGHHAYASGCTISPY
Procedure, shortened: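 Enzyme source: serum-free conditioned media from HEK cells stably expressing human LOX, with BSA added to give measurable activity. Activity is measured as H2O2 from oxidative deamination of 1,5-diaminopentane (DAP), read by Amplex Red. IC50 is given as geometric mean x/÷ geometric standard deviation, with N-values reported.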

Lysyl oxidase homolog 2 = target: T4, Lysyl oxidase homolog 2 (Homo sapiens, UniProt Q9Y4K0); assay: Inhibition of full length recombinant human LOXL2 expressed in CHO cells assessed as reduction in H2O2 production using DAP as substrate preincubated for 2 hrs followed by substrate addition measured every 2 minutes for 50 minutes by Amplex red dye based fluorescence assay
T4 sequence (Q9Y4K0 whole entry): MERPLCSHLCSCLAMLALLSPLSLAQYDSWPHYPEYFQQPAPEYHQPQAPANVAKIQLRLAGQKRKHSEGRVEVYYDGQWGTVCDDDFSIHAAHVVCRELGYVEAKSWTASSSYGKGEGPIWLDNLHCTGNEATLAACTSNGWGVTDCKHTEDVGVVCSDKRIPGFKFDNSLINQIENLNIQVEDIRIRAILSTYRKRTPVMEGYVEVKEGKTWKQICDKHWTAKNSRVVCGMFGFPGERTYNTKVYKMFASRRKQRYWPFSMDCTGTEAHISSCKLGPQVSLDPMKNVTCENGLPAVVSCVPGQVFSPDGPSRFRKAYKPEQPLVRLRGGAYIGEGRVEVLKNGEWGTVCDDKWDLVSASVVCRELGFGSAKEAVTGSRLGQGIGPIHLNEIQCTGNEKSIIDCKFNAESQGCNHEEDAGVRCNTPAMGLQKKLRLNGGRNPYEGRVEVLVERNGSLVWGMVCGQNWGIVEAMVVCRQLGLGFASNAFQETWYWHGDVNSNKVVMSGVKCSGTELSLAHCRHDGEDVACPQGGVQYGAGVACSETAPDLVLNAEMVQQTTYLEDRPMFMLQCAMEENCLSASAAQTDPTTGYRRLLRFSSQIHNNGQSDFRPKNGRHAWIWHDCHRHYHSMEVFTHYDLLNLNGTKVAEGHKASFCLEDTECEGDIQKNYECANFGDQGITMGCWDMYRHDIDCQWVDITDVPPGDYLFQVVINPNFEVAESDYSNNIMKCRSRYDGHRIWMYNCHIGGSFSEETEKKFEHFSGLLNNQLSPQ

Cytochrome P450 3A4 = Cytochrome P450 3A4 (Homo sapiens, UniProt P08684); assay: Inhibition of CYP3A4 (unknown origin); type: ADME
Sequence of Cytochrome P450 3A4 (P08684 whole entry): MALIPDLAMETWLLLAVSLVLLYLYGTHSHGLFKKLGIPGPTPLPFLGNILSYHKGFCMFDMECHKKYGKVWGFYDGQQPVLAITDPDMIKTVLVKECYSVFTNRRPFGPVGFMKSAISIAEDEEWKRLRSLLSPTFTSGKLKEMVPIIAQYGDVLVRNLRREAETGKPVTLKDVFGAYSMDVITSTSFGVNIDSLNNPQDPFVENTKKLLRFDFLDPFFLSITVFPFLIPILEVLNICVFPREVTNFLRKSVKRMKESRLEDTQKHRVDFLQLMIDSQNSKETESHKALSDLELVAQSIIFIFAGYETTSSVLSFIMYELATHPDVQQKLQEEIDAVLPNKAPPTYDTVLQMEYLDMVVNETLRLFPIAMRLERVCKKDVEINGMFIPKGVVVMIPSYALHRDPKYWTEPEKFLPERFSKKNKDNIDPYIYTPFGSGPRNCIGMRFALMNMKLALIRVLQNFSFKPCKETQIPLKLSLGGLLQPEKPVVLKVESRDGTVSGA

Sequence of Cytochrome P450 2C9 (P11712 whole entry): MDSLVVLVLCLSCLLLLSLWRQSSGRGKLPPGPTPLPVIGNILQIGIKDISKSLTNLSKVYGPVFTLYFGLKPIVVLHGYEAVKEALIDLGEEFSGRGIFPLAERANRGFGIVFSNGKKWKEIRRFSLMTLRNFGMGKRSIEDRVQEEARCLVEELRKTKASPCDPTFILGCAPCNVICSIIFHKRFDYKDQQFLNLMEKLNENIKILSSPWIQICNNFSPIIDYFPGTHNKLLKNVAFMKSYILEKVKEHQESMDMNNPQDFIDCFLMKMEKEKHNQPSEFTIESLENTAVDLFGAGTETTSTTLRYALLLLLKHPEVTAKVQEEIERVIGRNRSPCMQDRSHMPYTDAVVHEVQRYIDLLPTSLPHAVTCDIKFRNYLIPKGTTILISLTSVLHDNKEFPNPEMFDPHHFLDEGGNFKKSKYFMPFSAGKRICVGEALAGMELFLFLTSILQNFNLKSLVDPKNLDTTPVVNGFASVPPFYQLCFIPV

inhibition (INH) [1]: Not Active
IC50 (Cytochrome P450 2C9): > 30 µM
inhibition (INH) [2]: Not Active
IC50 (Protein-lysine 6-oxidase): 5.91 µM
IC50 (Lysyl oxidase homolog 2): 0.126 µM
IC50 (Cytochrome P450 3A4): > 30 µM
Structure (SMILES): NCc1ccnc(Cl)c1
